From PubChem
In the library only some 2.2% were active in any assay of this set; here they are far more common.
DYRK1A inh: Dyrk1A (rat) kinase inhibition. Q63470. ADP-Glo luminescence, NFATc1 peptide. inhibition, % at 12.5 µM. 310,000 compounds, 0.43% hits; in the data active means inhibition above about 50%;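 further: plate controls were vehicle with enzyme for no effect and no enzyme for full effect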
CDK5 inh: inhibitors of human CDK5/p35 kinase | Q00535+Q15078 | Recombinant CDK5/p35, ADP-Glo luminescence, 60 min | inhibition, % at 10 µM | 330,000 compounds, 0.01% hits | AID 488839;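 active means highest replicate inhibition of at least 50% and at least 75% of replicates reaching 50%; inconclusive means only one of the two criteria met; inactive means both criteria failed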;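 further: plate controls were DMSO neutral control for no effect and GW8510 at 10 µM for full effect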
Rtt109 Vps75: C. albicans Rtt109 histone acetyltransferase inhibition. Q5AAJ8. purified Rtt109/Vps75, ThioGlo CoA-SH fluorescence, 4 h. inhibition, % at 34.9 µM. 330,000 compounds, 0.16% hits;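 active means inhibition of at least 50% in every replicate; inconclusive means best replicate reaches 50% inhibition but some replicates fall short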
Target sequence (Q5AAJ8 whole entry, looked up): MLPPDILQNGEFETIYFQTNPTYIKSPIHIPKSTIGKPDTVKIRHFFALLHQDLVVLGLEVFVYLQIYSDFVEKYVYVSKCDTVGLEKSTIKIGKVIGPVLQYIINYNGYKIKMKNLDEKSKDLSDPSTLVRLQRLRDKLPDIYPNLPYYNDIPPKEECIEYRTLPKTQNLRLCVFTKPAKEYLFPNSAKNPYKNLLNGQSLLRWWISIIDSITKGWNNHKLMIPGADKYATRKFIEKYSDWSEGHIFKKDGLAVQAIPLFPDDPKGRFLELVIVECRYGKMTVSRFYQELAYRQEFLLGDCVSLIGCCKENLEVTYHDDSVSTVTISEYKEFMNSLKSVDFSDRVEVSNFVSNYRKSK
CAL PDZ FP-1: CAL PDZ (human) peptide binding inhibition; inhibition, % at 24.9 µM; 300,000 compounds, 0.92% hits; purified CAL PDZ, TMR-peptide fluorescence polarization, 1 h; AID 602252; Q9HD26;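 active means mean inhibition of at least 30% with at least half of replicates also reaching 30%; inconclusive means no clear call, values can overlap the other calls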;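 further: 0% = DMSO neutral control and 100% = excess unlabeled competitor peptide PRC23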
CAL PDZ FP-2: blocks peptide binding to human CAL PDZ domain; purified CAL PDZ, TMR-peptide fluorescence polarization, 1 h; inhibition, % at 20 µM; 330,000 compounds, 0.02% hits;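 active means highest replicate inhibition of at least 40%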;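 further: plate controls were DMSO neutral control wells for no effect and unlabeled competitor peptide control wells for full effect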
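System: tagged CAL PDZ domain. Schedule: 1 h room-temperature incubation prior to read. Signal: fluorescence polarization (mP). Measure: percent inhibition from loss of millipolarization.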
dFosB activator: activators of mouse delta FosB homodimer; P13346; purified delta FosB, TAMRA-CDK5 oligo fluorescence polarization; percent of positive-control signal above neutral wells; activation, % at 25 µM; 340,000 compounds, 0.99% hits; AID 493131;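 active means mean activation above about 17%, with every replicate also reaching it, limit read from the data, passing the limit was not always enough; inconclusive means only one of the two conditions met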
Target sequence (P13346 whole entry, looked up): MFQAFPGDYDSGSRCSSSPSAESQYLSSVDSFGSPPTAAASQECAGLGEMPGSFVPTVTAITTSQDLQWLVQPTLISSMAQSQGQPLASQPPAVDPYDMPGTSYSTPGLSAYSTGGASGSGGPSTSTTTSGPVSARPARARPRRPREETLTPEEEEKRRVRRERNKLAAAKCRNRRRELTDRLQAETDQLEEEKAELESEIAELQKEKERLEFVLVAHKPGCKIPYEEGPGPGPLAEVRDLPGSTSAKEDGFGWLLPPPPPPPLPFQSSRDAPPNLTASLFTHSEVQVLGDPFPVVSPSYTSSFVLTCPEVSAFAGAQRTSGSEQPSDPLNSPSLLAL
ADP-Glo artifact: counter-screen for Dyrk1A inhibitors: ADP-Glo luciferase artifacts; AID 588348; shares compounds with DYRK1A inh; ADP-Glo luciferase artifact assay, no Dyrk1A, luminescence; AC50, µM (top dose mostly 12 µM), inactives show at the top dose activity change, negative = inhibition; 1,300 tested, under 10 active;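 active means fitted half-maximal dose AC50 no more than ten times the top valid tested dose, with luminescence dropping as dose rises; inconclusive means poor fit, or flat fit with 30 to 70% inhibition; inactive means the rest, signal increases included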
* = called active by the depositor; ? = inconclusive; · = no result given.

SMILES	DYRK1A inh	CDK5 inh	Rtt109 Vps75	CAL PDZ FP-1	CAL PDZ FP-2	dFosB activator	ADP-Glo artifact
CCOC(=O)c1c(-c2ccc(F)cc2)csc1/N=C/N(C)C	·	1.6	6.6	10.0	-1.5	-5.5	·
O=C1c2ccccc2C(=O)c2[nH]cnc21	56.5*	0.9	2.3	-2.0	-0.7	1.9	7.3%
CSc1cccc(NC(=S)Nc2ccc(F)cc2)c1	·	2.3	10.2	0.1	-0.7	-7.9	·
Fc1ccc(-c2cc(C(F)(F)F)nc(NCc3cccs3)n2)cc1	-0.8	-0.4	-5.6	-2.3	0.6	-3.1	·
O=S(=O)(O)c1cccc(N=Nc2c(O)ccc3ccccc23)c1	74.2*	45.2	-2.5	2.1	2.4	-7.5	9.7%
N#Cc1c(=O)c2nc(NCCCO)ncc2n2c(=O)c3ccccc3[nH]c12	55.6*	2.2	-10.5	-6.6	-5.0	-4.7	8.5%
COc1cc(/C=C2\SC(=S)N(CC(=O)Nc3cccnc3)C2=O)cc(OC)c1OC	-2.3	0.8	2.2	-2.6	-2.8	12.3	·
NC1=NC(=O)/C(=C\c2ccc(O)c([N+](=O)[O-])c2)S1	79.2*	-1.2	24.5	·	-1.6	2.6	9.0%
Cc1ccc(Cl)cc1N1CCN(C(=O)c2cc3c(=O)[nH]c4ccccc4c3n2C)CC1	-3.5	-0.2	2.5	-3.0	-1.5	-1.8	·
CCc1cccc(CC)c1NC(=O)COC(=O)CCc1cc(OC)c(OC)c(OC)c1	-3.5	1.3	-5.4	1.8	1.6	-7.6	·
O=C(c1ccc(F)cc1F)N1CCCC(c2nc(-c3ccc(F)cc3)no2)C1 (stereo not given)	4.5	3.6	3.5	-2.2	-1.8	-3.1	·
O=C(NN1C(=O)/C(=C/c2ccc(O)c([N+](=O)[O-])c2)SC1=S)c1ccccc1Cl	74.0*	2.0	1.2	-5.0	0.6	-3.2	9.8%
O=C1SC(c2ccccc2)=C/C1=C\N1CCCCC1	68.2*	-0.6	15.9	-3.5	-0.4	-7.8	7.9%
N#C/C(=C\c1ccc(O)c(O)c1)C(=O)NCCc1ccccc1	70.4*	0.9	14.5	-1.0	0.2	0.0	11.3%
Oc1ccccc1-c1nc(NCc2ccco2)c2ccccc2n1	-5.4	-1.6	4.3	3.5	0.6	-0.5	·
O=c1c(O)c(-c2ccc(O)c(O)c2)oc2cc(O)ccc12	87.7*	48.7	-154.2	2.0	3.1	-2.8	8.6%
CC(=O)c1ccc(N2CCN(C(=O)c3ccc4ccccc4n3)CC2)cc1	0.3	-1.0	-7.5	·	0.3	7.2	·
O=C(O)c1cc(N=Cc2c(O)c3ccccc3oc2=O)ccc1O	82.5*	1.0	-13.8	-3.2	-2.0	-9.1	9.4%
COc1ccc(N(CC(=O)Nc2ccc3c(c2)OCCO3)S(=O)(=O)c2c(C)nn(C)c2C)cc1	56.2*	-0.6	9.4	·	1.0	-10.4	10.7%
CCCn1c(SCC(=O)N2CCOCC2)nnc1-c1ccncc1	-6.4	0.7	-5.4	18.6	0.3	-9.0	·
CCN(CC)c1c([N+](=O)[O-])c(=O)sc2ccccc12	53.3*	1.1	4.0	6.6	-1.2	2.5	7.1%
CC(C)c1nn2c(=O)cc(O)nc2s1	-6.2	-0.9	-14.4	-0.7	-2.1	1.3	·
Cc1cccc(-n2nc3c(c2NC(=O)CCC2CCCCC2)CS(=O)C3)c1C (stereo not given)	55.4*	-0.9	-1.5	·	1.5	-8.1	10.5%
CCC1NC(C(=O)O)Cc2c1[nH]c1ccccc21 (stereo not given)	50.2*	3.2	-66.0	-1.3	0.2	0.5	7.9%
N#Cc1nc(-c2cccs2)oc1NCc1ccccc1Cl	50.5*	-0.7	4.9	·	-0.4	1.1	10.9%
SMILES	DYRK1A inh	CDK5 inh	Rtt109 Vps75	CAL PDZ FP-1	CAL PDZ FP-2	dFosB activator	ADP-Glo artifact
CCCn1cnc2c(SCc3ccccc3)nc(N)nc21	4.6	1.0	-1.2	-1.0	-0.1	-3.8	·
COc1cc(/C=C2\SC(N)=NC2=O)cc(Cl)c1O	61.1*	1.0	3.6	·	0.4	1.7	9.9%
CCOC(=O)C1CCCN(C(=O)c2ccc(Cn3c(=S)[nH]c4cc(C(=O)OC)ccc4c3=O)cc2)C1 (stereo not given)	6.0	-0.6	5.0	4.5	-0.4	3.6	·
COc1ccc2c(c1)CCc1c-2n[nH]c1C(=O)O	58.6*	-1.3	11.6	-0.6	1.0	-3.8	14.0%
O=C(COc1ccccc1)NCc1nnc(SCC(=O)Nc2nccs2)n1-c1ccccc1	-1.8	1.0	-7.0	3.6	0.2	-1.4	·
CCCN(CC(=O)Nc1ccccc1OC)C(=O)Cn1c(=O)oc2ccccc21	-1.4	0.7	3.6	-0.6	-1.0	-1.4	·
COC(=O)COc1ccccc1/C=C1/NC(=O)NC1=O	6.8	-0.5	5.5	-4.7	-0.4	-2.1	·
CC1(C)Cc2nc3sc4c(SCC(=O)O)ncnc4c3cc2CO1	92.5*	-1.1	-3.9	3.0	-0.2	-9.2	4.1%
N#C/C(=C/c1cn(CC(=O)O)c2ccccc12)C(=O)NCc1ccccc1	-0.2	2.0	-1.8	-8.3	·	-5.4	·
NC(=O)c1cc2ccc(O)cc2oc1=Nc1ccccc1	58.3*	-0.4	-276.1	-5.8	-0.8	-6.2	8.2%
c1csc(CNc2ncnc3ccc(-c4ccc5c(c4)OCCO5)cc23)c1	71.9*	-0.2	0.7	-7.4	-3.8	0.0	5.1%
CC1=C(C(=O)OCc2ccc3c(c2)OCO3)C(c2ccccc2)NC(=O)N1 (stereo not given)	77.5*	3.9	-3.7	-3.4	-1.8	-4.4	7.5%
Cc1nc2ccc(NC(=O)c3cccs3)cc2s1	-1.7	-3.2	-1.5	-4.5	-4.8	-12.5	·
NC(=O)c1cc2ccccc2oc1=NCc1ccccc1	68.4*	0.4	-1.2	·	-1.2	-18.1	7.2%
Cc1cc(C)c(CN2CCN(C(=O)Cn3ccc(N)nc3=O)CC2)c(C)c1	50.1*	-0.1	0.3	-2.1	-1.1	-3.8	7.7%
O=C(CSc1ccccc1)NNC(=O)c1ccncc1	2.8	-0.3	-1.0	4.0	-1.3	2.3	·
Cc1ccc(/C=N/NC(=O)c2nnn(-c3nonc3N)c2C(C)C)s1	-7.3	-0.5	11.0	-3.4	-1.0	-5.8	·
CC(=O)c1nc2ccccc2n1S(=O)(=O)c1ccc(C)cc1	-0.8	1.0	-2.0	1.0	-1.2	5.6	·
C=CCN(CC(=O)Nc1cccnc1)S(=O)(=O)c1ccc(Cl)cc1	-4.4	0.7	-0.7	·	0.0	1.0	·
CN(C)CCNC(=S)Nc1ccc(Br)cc1	6.3	-0.3	1.0	-1.1	-0.2	3.7	·
O=C1OCc2cccc3cccc1c23	51.0*	0.3	3.8	-2.5	·	-0.6	8.3%
Oc1c(Br)cc(CNC2CCCCC2)cc1Br	1.1	1.5	-0.8	-2.3	0.8	-0.2	·
